Data set [1] relates to Human immunodeficiency virus 2. The experiment in a line: Antiviral activity against HIV-2 ROD infected in human MT4 cells assessed as protection against virus induced cytopathic effect measured at 5 days post infection by MTT assay. The following applies: Human immunodeficiency virus 2, ISOLATE ROD, MT4, 120 h. The data set is classed as functional, cell-based. The gist of the method:
(§1)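 MT-4 cells spun down (5 min, 220 g), resuspended at 6 x 10^5 cells/mL and infected with 100-300 CCID50 virus. Serial 5-fold compound dilutions added at infection, triplicate wells. After 5 days, viability read by MTT reduction at 540 and 690 nm using the median of three wells. […] Mean of at least three independent experiments.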

Data set [2] is described as follows: Selectivity index, ratio of CC50 for human MT4 cells to EC50 for HIV-1 3B wild type reverse transcriptase infected in human MT4 cells. The data set is classed as toxicity, cell-based. The following applies: read-out: Ratio CC50/EC50. A digest of the protocol: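 SI calculated as CC50 in mock-infected MT-4 cells divided by EC50 against HIV-1 IIIB. Both values come from the same 5-day MTT run, with infected and mock-infected triplicate series tested in parallel.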

Data set [3] can be described thus: Cytotoxicity against human MT4 cells assessed as reduction in cell viability after 5 days by MTT assay. The data set is classed as cell-based. A digest of the protocol: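 Mock-infected exponentially growing MT-4 cells (6 x 10^5 cells/mL) given serial 5-fold compound dilutions in triplicate wells in parallel with the infected series. Viability measured by MTT after 5 days, absorbance at 540/690 nm, median of three wells. […] Mean of at least three independent experiments.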
On the technique in general: Formazan colour is commonly taken as a measure of viable cells.

A short description of data set [4]: Inhibition of HIV-1 3B wild type reverse transcriptase infected in human MT4 cells assessed as protection against virus-induced cytopathic effect measured at 5 days post infection by MTT assay. The data set is classed as cell-based. The following applies: Human immunodeficiency virus 1, 3B, MT4, 120 h. A digest of the protocol:
as §1
A general note: Cytopathic effects are the visible damage that an infection or toxin causes in cultured cells.

Usually EC50 stands for the concentration at which the effect is half-maximal. For orientation: CC50 means the concentration giving 50% cytotoxicity.

Regarding `N#Cc1ccc(Nc2nccc(OCc3cc(F)ccc3Br)n2)cc1`, the EC50 is > 190 µM in data set [1] and 0.039 µM in data set [4]. The selectivity ratio in data set [2] is 4870. The half-maximal cytotoxic concentration (CC50) at 120 h in data set [3] came out at 190 µM.

For the compound `N#Cc1ccc(Nc2nccc(OCc3cccc4ccccc34)n2)cc1`, the EC50 in data set [1] was > 7.7 µM; in data set [4] it was 0.015 µM. Moreover, the selectivity ratio in data set [2] was 513. For the same compound, in data set [3], the CC50 at 120 h came out at 7.7 µM.

On to `COc1cccc(COc2ccnc(Nc3ccc(C#N)cc3)n2)c1`, for which the 50% effective concentration (EC50) in data set [1] is > 118 µM; in data set [4] it was 0.025 µM. For the same compound, in data set [2], the selectivity ratio is 4720. In addition, the CC50 at 120 h in data set [3] worked out at 118 µM.

In the case of `N#Cc1ccc(Nc2nccc(NCc3ccccn3)n2)cc1`, the figures for the EC50 in data set [1] and in data set [4] were > 8.5 µM and 0.0076 µM, respectively. The selectivity ratio in data set [2] worked out at 1120. Further, the CC50 at 120 h in data set [3] is 8.5 µM.

For the compound `N#Cc1ccc(Nc2nccc(OCc3ccc(F)cc3)n2)cc1`, the EC50 in data set [1] is > 81 µM; in data set [4], 0.92 µM. In addition, the selectivity ratio in data set [2] is 88. Further, the 50% cytotoxic concentration (CC50) at 120 h in data set [3] was 81 µM.

Regarding `Cc1cc(C#N)cc(C)c1Oc1nc(Nc2ccc(C#N)cc2)nc(N)c1Br` [ETRAVIRINE], the CC50 at 120 h in data set [3] was 1.9 µM. For the same compound, in data set [4], the EC50 came out at 0.0042 µM.

Take `Cc1cc(C)nc(Sc2ccnc(Nc3ccc(C#N)cc3)n2)n1`: the EC50 in data set [1] is > 224 µM; in data set [4] it was 27 µM. For the same compound, in data set [2], the selectivity ratio came to 8. Also, the CC50 at 120 h in data set [3] is 224 µM.

With `N#Cc1ccc(Nc2nccc(OCc3ccccc3C#N)n2)cc1`, the concentration giving a half-maximal response (EC50) in data set [1] is > 113 µM; in data set [4], 0.014 µM. Moreover, the selectivity ratio in data set [2] amounted to 8070. Further, in data set [3], the CC50 at 120 h came to 113 µM.

As to `Cc1cn([C@H]2C[C@H](N=[N+]=[N-])[C@@H](CO)O2)c(=O)[nH]c1=O` [ZIDOVUDINE], in data set [4], the EC50 was 0.011 µM.

As to `Cc1ccccc1COc1ccnc(Nc2ccc(C#N)cc2)n1`, the EC50 is > 12 µM in data set [1] and 0.16 µM in data set [4]. Further, in data set [2], the selectivity ratio was found to be 75. The CC50 at 120 h in data set [3] is 12 µM.

Regarding `N#Cc1ccc(Nc2nccc(OCc3ccc(Cl)cc3)n2)cc1`, the figures for the EC50 in data set [1] and in data set [4] were > 156 µM and 0.84 µM, respectively. For the same compound, the selectivity ratio in data set [2] was 186. Further, the CC50 at 120 h in data set [3] worked out at 156 µM.

Consider `N#Cc1ccc(Nc2nccc(OCc3cccc(C#N)c3)n2)cc1`, for which the results for the half-maximal effective concentration (EC50) in data set [1] and in data set [4] were > 4.1 µM and 0.18 µM, respectively. The selectivity ratio in data set [2] was 23. The CC50 at 120 h in data set [3] was determined as 4.1 µM.

As to `N#Cc1ccc(Nc2nccc(OCc3ccc(Br)cc3F)n2)cc1`, the EC50 in data set [1] is > 141 µM; in data set [4] it was 0.22 µM. The selectivity ratio in data set [2] was determined as 641. Also, the CC50 at 120 h in data set [3] was found to be 141 µM.

Take `N#Cc1ccc(Nc2nccc(OCc3ccc(Br)cc3)n2)cc1`: the EC50 was > 16 µM in data set [1] and 4.7 µM in data set [4]. In addition, the selectivity ratio in data set [2] came out at 3.4. Moreover, in data set [3], the CC50 at 120 h is 16 µM.

Take `N#Cc1ccc(Nc2nccc(OCc3ccccc3C(F)(F)F)n2)cc1`: the EC50 in data set [1] was > 173 µM; in data set [4] it was 1.7 µM. For the same compound, the selectivity ratio in data set [2] is 102. In addition, the CC50 at 120 h in data set [3] was determined as 173 µM.

Regarding `CC(C)Nc1cccnc1N1CCN(C(=O)c2cc3cc(NS(C)(=O)=O)ccc3[nH]2)CC1` [DELAVIRDINE], the CC50 at 120 h in data set [3] was determined as 23 µM. In addition, in data set [4], the concentration for a half-maximal effect (EC50) came to 0.037 µM.

Take `Cc1ccc(COc2ccnc(Nc3ccc(C#N)cc3)n2)cc1`: the EC50 in data set [1] was > 81 µM; in data set [4], 0.16 µM. Further, the selectivity ratio in data set [2] is 495. Besides, the CC50 at 120 h in data set [3] was found to be 81 µM.

Turning to `N#Cc1ccc(Nc2nccc(OCc3cccc(F)c3)n2)cc1`, the EC50 is > 105 µM in data set [1] and 0.014 µM in data set [4]. Further, the selectivity ratio in data set [2] was determined as 7500. In data set [3], the CC50 at 120 h was 105 µM.

Turning to `COc1cc(COc2ccnc(Nc3ccc(C#N)cc3)n2)cc(OC)c1`, the EC50 was > 44 µM in data set [1] and 0.0089 µM in data set [4]. Further, the selectivity ratio in data set [2] was 4940. Also, in data set [3], the CC50 at 120 h came out at 44.2 µM.

For the compound `N#Cc1ccc(Nc2nccc(OCc3ccccc3)n2)cc1`, the EC50 in data set [1] was > 13 µM; in data set [4], 0.022 µM. Further, in data set [2], the selectivity ratio is 591. Further, the CC50 at 120 h in data set [3] turned out to be 13 µM.

Regarding `N#Cc1ccc(Nc2nccc(OCc3cccc(Br)c3)n2)cc1`, the EC50 is > 221 µM in data set [1] and 0.048 µM in data set [4]. For the same compound, the selectivity ratio in data set [2] amounted to 4600. In addition, in data set [3], the CC50 at 120 h was 221 µM.

For `N#Cc1ccc(Nc2nccc(OCc3ccccc3Br)n2)cc1`, the values for the EC50 in data set [1] and in data set [4] were > 130 µM and 0.036 µM, respectively. In addition, the selectivity ratio in data set [2] stood at 3610. Also, in data set [3], the CC50 at 120 h was 130 µM.

In the case of `N#Cc1ccc(Nc2nccc(OCc3cccc(C(F)(F)F)c3)n2)cc1`, the EC50 in data set [1] was > 118 µM; in data set [4] it was 0.61 µM. Further, the selectivity ratio in data set [2] was 193. Besides, in data set [3], the CC50 at 120 h stood at 118 µM.

Turning to `N#Cc1ccc(Nc2nccc(OCc3ccccc3Cl)n2)cc1`, the results for the EC50 in data set [1] and in data set [4] were > 146 µM and 0.034 µM, respectively. Moreover, the selectivity ratio in data set [2] was found to be 4420. Further, the CC50 at 120 h in data set [3] came out at 146 µM.

With `N#Cc1ccc(Nc2nccc(OCc3ccccc3F)n2)cc1`, the EC50 in data set [1] is > 151 µM; in data set [4] it was 0.0058 µM. The selectivity ratio in data set [2] amounted to 26000. Further, the CC50 at 120 h in data set [3] amounted to 151 µM.

Regarding `N#Cc1ccc(COc2ccnc(Nc3ccc(C#N)cc3)n2)cc1`, the results for the EC50 in data set [1] and in data set [4] were > 209 µM and 1.4 µM, respectively. In addition, the selectivity ratio in data set [2] came out at 149. In data set [3], the CC50 at 120 h was 209 µM.

As to `N#Cc1ccc(Nc2nccc(OCc3cccnc3)n2)cc1`, the figures for the EC50 in data set [1] and in data set [4] were > 6.4 µM and 0.77 µM, respectively. Further, the selectivity ratio in data set [2] came to 8. Also, the cytotoxic concentration (CC50) at 120 h in data set [3] came to 6.4 µM.

`Cc1cccc(COc2ccnc(Nc3ccc(C#N)cc3)n2)c1`: the EC50 in data set [1] is > 30 µM; in data set [4], 0.0088 µM. In addition, the selectivity ratio in data set [2] came to 3410. The CC50 at 120 h in data set [3] came out at 30 µM.

As to `Cc1ccnc2c1NC(=O)c1cccnc1N2C1CC1` [NEVIRAPINE], in data set [3], the 50% cytotoxic concentration (CC50) at 120 h was > 15 µM. Further, the EC50 in data set [4] was 0.21 µM.

For the compound `O=C1Nc2ccc(Cl)cc2[C@@](C#CC2CC2)(C(F)(F)F)O1` [EFAVIRENZ], the EC50 in data set [4] is 0.0073 µM.

`N#Cc1ccc(Nc2nccc(OCc3cccc(Cl)c3)n2)cc1`: the EC50 was > 153 µM in data set [1] and 0.049 µM in data set [4]. Moreover, the selectivity ratio in data set [2] was 3120. Moreover, the CC50 at 120 h in data set [3] stood at 153 µM.

Take `COc1ccc(COc2ccnc(Nc3ccc(C#N)cc3)n2)cc1`: the EC50 in data set [1] is > 102 µM; in data set [4] it was 1 µM. Also, the selectivity ratio in data set [2] amounted to 102. For the same compound, in data set [3], the CC50 at 120 h amounted to 102 µM.

Take `N#Cc1ccc(Nc2nccc(OCc3ccc4ccccc4c3)n2)cc1`: the 50% effective concentration (EC50) in data set [1] was > 212 µM; in data set [4], 0.17 µM. Further, in data set [2], the selectivity ratio was 1250. The CC50 at 120 h in data set [3] turned out to be 212 µM.

With `COc1ccccc1COc1ccnc(Nc2ccc(C#N)cc2)n1`, the EC50 in data set [1] is > 8.9 µM; in data set [4] it was 0.027 µM. Also, the selectivity ratio in data set [2] amounted to 356. For the same compound, the CC50 at 120 h in data set [3] stood at 8.9 µM.

Consider `CN(C)c1ccnc(Nc2ccc(C#N)cc2)n1`, for which the EC50 in data set [1] and in data set [4] was > 34 µM in each case. Moreover, in data set [2], the selectivity ratio is < 1. In addition, the CC50 at 120 h in data set [3] is 34 µM.
